# Measurements taken from ChEMBL document CHEMBL3046880, “Syntheses and herbicidal activities of novel triazolinone derivatives” (J Agric Food Chem, 2008).
# How the values were obtained:
# Type in all cases: functional
# Brassica juncea = experiment: Herbicidal activity against Brassica juncea assessed as growth inhibition at 150 g of active ingredient/ha administered using post-emergence treatment measured 15 days post treatment protocol under greenhouse conditions
# In short: (§1)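 Test agents were formulated as 100 g/L emulsified concentrates (DMF solvent, TW-80 emulsifier), diluted with water and sprayed postemergence on pot-grown weeds. Seeds were sown 1-3 cm deep in clay soil (pH 6.5, 1.6% organic matter, 37.3% clay, CEC […]) and grown at 15–30 °C in a greenhouse. Dicots were treated at the two-leaf stage. Untreated and DMF-treated plants served as controls. Activity was scored visually 15 days after treatment.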
# Setaria viridis = experiment: Herbicidal activity against Setaria viridis (green foxtail) assessed as growth inhibition at 150 g of active ingredient/ha administered using post-emergence treatment measured 15 days post treatment protocol under greenhouse conditions; in short: as §1
# Echinochloa crus-galli = experiment: Herbicidal activity against Echinochloa crus-galli (barnyard grass) assessed as growth inhibition at 150 g of active ingredient/ha administered using post-emergence treatment measured 15 days post treatment protocol under greenhouse conditions; in short: as §1
# Chenopodium album = experiment: Herbicidal activity against Chenopodium album assessed as growth inhibition at 150 g of active ingredient/ha administered using post-emergence treatment measured 15 days post treatment protocol under greenhouse conditions; in short: as §1
# Amaranthus retroflexus = experiment: Herbicidal activity against Amaranthus retroflexus assessed as growth inhibition at 150 g of active ingredient/ha administered using post-emergence treatment measured 15 days post treatment protocol under greenhouse conditions; in short: as §1
# Digitaria sanguinalis = experiment: Herbicidal activity against Digitaria sanguinalis (hairy crabgrass) assessed as growth inhibition at 150 g of active ingredient/ha administered using post-emergence treatment measured 15 days post treatment protocol under greenhouse conditions; in short: as §1
SMILES,growth inhibition (GI) (Brassica juncea) [%],growth inhibition (GI) (Setaria viridis) [%],growth inhibition (GI) (Echinochloa crus-galli) [%],growth inhibition (GI) (Chenopodium album) [%],growth inhibition (GI) (Amaranthus retroflexus) [%],growth inhibition (GI) (Digitaria sanguinalis) [%]
Cc1nn(-c2cc(N3C(=O)c4ccccc4C3=O)c(Br)cc2F)c(=O)n1C(F)F,>80,>80,50,>80,100,>80
Cc1nn(-c2cc(N3C(=O)c4ccccc4C3=O)c(Cl)cc2Cl)c(=O)n1C(F)F,<50,50,50,100,100,50
Cc1nn(-c2cc(N3C(=O)c4ccccc4C3=O)c(F)cc2Br)c(=O)n1C(F)F,<50,<50,<50,<50,<50,<50
Cc1nn(-c2cc(N3C(=O)c4ccccc4C3=O)ccc2Cl)c(=O)n1C(F)F,<50,<50,<50,<50,<50,<50
Cc1nn(-c2cc(N3C(=O)C4=C(CCCC4)C3=O)c(Br)cc2F)c(=O)n1C(F)F,<50,50,50,100,100,50
Cc1nn(-c2cc(N3C(=O)C4=C(CCCC4)C3=O)c(Cl)cc2Cl)c(=O)n1C(F)F,<50,50,50,100,100,50
Cc1nn(-c2cc(N3C(=O)C4=C(CCCC4)C3=O)c(F)cc2Br)c(=O)n1C(F)F,50,<50,<50,<50,50,<50
Cc1nn(-c2cc(N3C(=O)C4=C(CCCC4)C3=O)ccc2Cl)c(=O)n1C(F)F,<50,<50,<50,<50,<50,<50
Cc1nn(-c2cc(N3C(=O)C4CCCCC4C3=O)c(Br)cc2F)c(=O)n1C(F)F (stereo not given),50,50,50,100,100,50
Cc1nn(-c2cc(N3C(=O)C4CCCCC4C3=O)c(Cl)cc2Cl)c(=O)n1C(F)F (stereo not given),<50,<50,<50,>80,100,<50
Cc1nn(-c2cc(N3C(=O)C4CCCCC4C3=O)c(F)cc2Br)c(=O)n1C(F)F (stereo not given),50,<50,<50,50,<50,<50
Cc1nn(-c2cc(N3C(=O)C4CCCCC4C3=O)ccc2Cl)c(=O)n1C(F)F (stereo not given),<50,<50,<50,<50,<50,<50
Cc1nn(-c2cc(NC(=O)Nc3ccccc3)ccc2Cl)c(=O)n1C(F)F,<50,<50,<50,<50,<50,<50
Cc1nn(-c2cc(NC(=O)Nc3ccc(Cl)cc3)ccc2Cl)c(=O)n1C(F)F,<50,<50,<50,<50,<50,<50
Cc1nn(-c2cc(NC(=O)Nc3ccccc3)c(Br)cc2F)c(=O)n1C(F)F,<50,<50,<50,<50,<50,<50
Cc1nn(-c2cc(NC(=O)Nc3ccc(Cl)cc3)c(Br)cc2F)c(=O)n1C(F)F,<50,<50,<50,<50,<50,<50
Cc1nn(-c2cc(NC(=O)Nc3ccccc3)c(F)cc2Br)c(=O)n1C(F)F,<50,<50,<50,<50,<50,<50
Cc1nn(-c2cc(NC(=O)Nc3ccc(Cl)cc3)c(F)cc2Br)c(=O)n1C(F)F,<50,<50,<50,<50,<50,<50
Cc1nn(-c2cc(NC(=O)Nc3ccccc3)c(Cl)cc2Cl)c(=O)n1C(F)F,<50,<50,<50,<50,<50,<50
Cc1nn(-c2cc(NC(=O)Nc3ccc(Cl)cc3)c(Cl)cc2Cl)c(=O)n1C(F)F,<50,<50,<50,<50,<50,<50
